LMPTP inh = LMPTP (human) inhibition; inhibition, % at 20 µM; actives 0.22% (n = 360,000); recombinant LMPTP-A, OMFP fluorogenic substrate, fluorescence intensity; P24666;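 active = compounds that cut the enzyme signal by at least half of the control window in the single-dose screen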;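 note: plate controls were DMSO wells with enzyme plus substrate for no effect and substrate without enzyme for full effect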
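Test system: LMPTP-A phosphatase enzyme; input: 0.625 nM LMPTP-A final; reagent: OMFP substrate, 400 µM final; compound dosing: 20 µM single dose, 3% DMSO; incubation: 50 min dark incubation at room temperature; measured by: endpoint fluorescence intensity from OMFP dephosphorylation; measure: % inhibition relative to no-enzyme and uninhibited control wells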
DNMT1 inh = DNMT1 (human) enzyme inhibition | actives 0.83% (n = 360,000) | DNMT1 molecular beacon, Hinp1I cleavage, fluorescence | inhibition (reported as % activation of signal), % at 10 µM; in the data active = inhibition above about 50%
Scp-1 inhibitor = inhibitors of human Scp-1 phosphatase. actives 0.88% (n = 340,000). Q9GZU7. Recombinant Scp1, phosphopeptide, malachite green phosphate absorbance. inhibition, % at 20 µM;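 active = inhibition above about 50% at 20 µM, limit read from the data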;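 note: plate controls were DMSO wells with enzyme for no effect and wells lacking enzyme for full effect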
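Assay system: SCP-1 catalytic fragment, aa 76-261 | Buffer or medium: Tris acetate buffer pH 5.5 with MgCl2 and Tween-20 | Compound: One concentration, 20 µM, with 1.0% DMSO | Also added: Phospho 17-mer peptide substrate | Signal: Absorbance at 630 nm | Incubation: 45 min enzyme reaction at room temperature | Measure: % inhibition of SCP-1 phosphate liberation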
SUMO1-SIM PPI = modulators of human SUMO1-mediated protein-protein interactions; SUMO1 binding to a labelled peptide, TR-FRET, 1 h; inhibition, % at 20 µM; P63165; actives 0.33% (n = 360,000); in the data active = inhibition above about 37%
Target sequence (P63165 whole entry, looked up): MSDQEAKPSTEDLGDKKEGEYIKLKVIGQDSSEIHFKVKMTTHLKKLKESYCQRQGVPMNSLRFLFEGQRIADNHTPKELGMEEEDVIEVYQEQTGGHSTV
STEP block = STEP (human) phosphatase inhibition | recombinant STEP, OMFP fluorogenic substrate, fluorescence | actives 0.25% (n = 360,000) | AID 588621 | inhibition, % at 20 µM;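 active = inhibition at 20 µM, scaled per plate between control wells, above about 37%, limit read from the data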;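 note: 0% = DMSO with enzyme and substrate and 100% = substrate only without enzyme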
Target sequence (P54829 whole entry, looked up): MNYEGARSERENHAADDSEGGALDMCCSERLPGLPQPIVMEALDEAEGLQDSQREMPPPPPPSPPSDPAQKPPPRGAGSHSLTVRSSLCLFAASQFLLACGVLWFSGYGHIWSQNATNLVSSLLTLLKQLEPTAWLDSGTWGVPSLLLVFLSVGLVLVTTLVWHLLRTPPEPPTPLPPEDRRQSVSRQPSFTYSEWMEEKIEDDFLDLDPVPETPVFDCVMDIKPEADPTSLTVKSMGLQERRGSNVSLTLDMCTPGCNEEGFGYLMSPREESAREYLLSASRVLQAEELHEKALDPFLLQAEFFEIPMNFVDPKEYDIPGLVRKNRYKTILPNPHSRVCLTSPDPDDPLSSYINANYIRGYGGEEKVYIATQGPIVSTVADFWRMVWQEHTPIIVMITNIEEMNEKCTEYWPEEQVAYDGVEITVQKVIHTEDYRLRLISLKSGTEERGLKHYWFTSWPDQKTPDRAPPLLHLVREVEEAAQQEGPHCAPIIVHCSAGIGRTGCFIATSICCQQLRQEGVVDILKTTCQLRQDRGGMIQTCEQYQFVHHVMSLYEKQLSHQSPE
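Assay system: isolated STEP enzyme. Buffer or medium: pH 6.0 Bis-Tris with DTT and Tween 20. Also added: fluorogenic phosphatase substrate OMFP at 25 µM final. Dosing: 20 µM, 1% DMSO. Timing: 20 min reaction, room temperature, in the dark. Measured by: fluorescence intensity, excitation 480 nm, emission 540 nm. Evaluation: normalized % inhibition.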
GRK2 aptamer HTS = human GRK2 inhibition via aptamer displacement; actives 0.59% (n = 330,000); AID 488847; inhibition of aptamer binding, % at 10 µM; bead flow cytometry, FAM-aptamer displacement from GRK2;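 active = inhibition of aptamer binding above 40%, roughly 3 SD of noise, on plates passing a quality check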;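 note: median bead fluorescence of bound FAM aptamer so fluorescent compounds give negative values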
STEP inh conf = STEP (human) phosphatase inhibition, single concentration confirmation; inhibition, % at 20 µM; recombinant STEP, OMFP fluorogenic substrate, fluorescence; shares compounds with STEP block; AID 623866; actives 32% (n = 520); call rule not given here;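 note: 0% = enzyme with substrate plus DMSO and 100% = substrate without enzyme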
Numbers without * were called inactive. This is a sample that favours compounds with a hit; in the whole collection about 2.2% have one here.

Screening COCCN(C(=S)Nc1ccc(OC)c(Cl)c1)C1CCN(C(C)C)CC1 returned LMPTP inh -2, DNMT1 inh 0, Scp-1 inhibitor -1, SUMO1-SIM PPI 4, STEP block 71*, GRK2 aptamer HTS 2 and STEP inh conf 20.
For CCOc1ccc(C(=S)N2CCN(C)CC2)cc1 the results were LMPTP inh -1, DNMT1 inh -2, Scp-1 inhibitor -7, SUMO1-SIM PPI 0, STEP block 81*, GRK2 aptamer HTS 0 and STEP inh conf 48*.
O=C(Nc1ccccc1F)NC1CCCCCCC1 was read as LMPTP inh 1, DNMT1 inh -1, Scp-1 inhibitor -2, SUMO1-SIM PPI 0, STEP block 2 and GRK2 aptamer HTS 0.
`O=C(NCCCn1ccnc1)C(Cc1ccccc1)N1C(=O)c2ccccc2C1=O` (stereo not given) gave LMPTP inh -1, DNMT1 inh 1, Scp-1 inhibitor 0, SUMO1-SIM PPI -7, STEP block 48*, GRK2 aptamer HTS 2 and STEP inh conf 36*.
For COc1cccc(CSC(C(=O)O)c2ccccc2)c1 (stereo not given) the results were LMPTP inh -1, DNMT1 inh 1, SUMO1-SIM PPI 9 and STEP block 3.
Cc1cccc2c(C(=O)N3CCN(c4ccccn4)CC3)cc(-c3cccc(Br)c3)nc12 was read as LMPTP inh 6, DNMT1 inh -10, Scp-1 inhibitor -1, SUMO1-SIM PPI -4, STEP block 69*, GRK2 aptamer HTS 2 and STEP inh conf 19.
Screening COC(=O)CCCN1C(=O)c2cccc3cccc(c23)C1=O returned LMPTP inh -2, DNMT1 inh 3, Scp-1 inhibitor -4, SUMO1-SIM PPI -27, STEP block 0 and GRK2 aptamer HTS 1.
`CCOC(=O)[C@]12CCC=C1N(Cc1ccc(Cl)cc1Cl)C(=O)[C@H](CC(=O)N1CCOCC1)C2` gave LMPTP inh 0 and SUMO1-SIM PPI -3.
`CCOc1cc(C(=O)NCCC(=O)N2CCC3(CC2)NCCc2[nH]cnc23)cc(OCC)c1OCC` gave LMPTP inh -2, DNMT1 inh 0, Scp-1 inhibitor -6, SUMO1-SIM PPI 4, STEP block 45*, GRK2 aptamer HTS 1 and STEP inh conf 3.
CCN1CCN(C(=S)c2ccc(OCC(=O)NCc3ccccc3)cc2)CC1 was read as LMPTP inh -2, DNMT1 inh -3, Scp-1 inhibitor -5, SUMO1-SIM PPI 2, STEP block 64*, GRK2 aptamer HTS 1 and STEP inh conf 25*.
`COc1ccccc1NS(=O)(=O)c1cc(NC(=O)c2sccc2C)ccc1N1CCCC1` gave LMPTP inh 4, DNMT1 inh -7, Scp-1 inhibitor -7, SUMO1-SIM PPI 3, STEP block 98*, GRK2 aptamer HTS 3 and STEP inh conf 93*.
S=C(NCCc1ccccc1)Nc1c(Cl)cccc1Cl was read as LMPTP inh 1, DNMT1 inh 1, Scp-1 inhibitor 17, SUMO1-SIM PPI -4, STEP block 96*, GRK2 aptamer HTS 0 and STEP inh conf 51*.
For CCC(=O)N[C@@H]1C=C[C@@H](CC(=O)NCc2ccccc2F)O[C@@H]1CO the results were LMPTP inh -1 and SUMO1-SIM PPI -3.
Cc1ccc(NC(=S)NCC2CCN(C(C)c3ccccc3)C2)cc1 (stereo not given) was read as LMPTP inh 1, DNMT1 inh 0, Scp-1 inhibitor -10, SUMO1-SIM PPI 0, STEP block 47*, GRK2 aptamer HTS 0 and STEP inh conf 10.
CC(=O)Nc1nnc(CCS(=O)(=O)c2ccc(Cl)cc2)s1 was read as LMPTP inh 0, DNMT1 inh -3, Scp-1 inhibitor 1, SUMO1-SIM PPI -2 and STEP block -2.
`COC(=O)Cn1ccnc1[N+](=O)[O-]` gave LMPTP inh -1, DNMT1 inh 4, SUMO1-SIM PPI -8 and STEP block -1.
For COC(=O)c1ccc(NC(=O)c2cn(-c3ccccc3)nc2-c2ccncc2)cc1 the results were LMPTP inh 1, DNMT1 inh -8, Scp-1 inhibitor 6, SUMO1-SIM PPI 19, STEP block 46*, GRK2 aptamer HTS 0 and STEP inh conf -4.
`CN1CCN(Cc2nc3ccccc3c(=O)n2Cc2nc(-c3cccc([N+](=O)[O-])c3)cs2)CC1` gave LMPTP inh 5, DNMT1 inh -17, Scp-1 inhibitor -3, SUMO1-SIM PPI -19, STEP block 43* and STEP inh conf 13.
COc1ccc(NC(=S)NCCN2CCC(C)CC2)cc1Cl was read as LMPTP inh -1, DNMT1 inh -43, Scp-1 inhibitor -4, SUMO1-SIM PPI -1, STEP block 90*, GRK2 aptamer HTS 1 and STEP inh conf 79*.
`Cc1ccc(CN2CC(C(=O)Nc3ncccc3C)CC2=O)cc1` (stereo not given) gave LMPTP inh -1, DNMT1 inh -1, Scp-1 inhibitor 1, SUMO1-SIM PPI 2, STEP block -4 and GRK2 aptamer HTS 0.
Screening C=CCn1c(SCc2nc3sc(C(=O)O)c(C)c3c(=O)[nH]2)nnc1-c1ccc(F)cc1 returned LMPTP inh -2, DNMT1 inh 8, Scp-1 inhibitor 8, SUMO1-SIM PPI 5, STEP block -1 and GRK2 aptamer HTS 1.
For O=C(COc1ccc(Cl)cc1)Nc1cccc(S(=O)(=O)NC2=NCCCCC2)c1 the results were LMPTP inh 1, DNMT1 inh 3, Scp-1 inhibitor -9, SUMO1-SIM PPI 2, STEP block 2 and GRK2 aptamer HTS 0.
Cc1ccc(N(CC(=O)N/N=C/c2cccs2)S(C)(=O)=O)cc1 was read as LMPTP inh 0, DNMT1 inh -3, Scp-1 inhibitor -1, SUMO1-SIM PPI -4, STEP block 121*, GRK2 aptamer HTS 1 and STEP inh conf -7.
Cc1ccc(NC(=O)C(=O)NCCCN2CCCC2=O)cc1 was read as LMPTP inh 0, DNMT1 inh 1, Scp-1 inhibitor 2, SUMO1-SIM PPI 0, STEP block -1 and GRK2 aptamer HTS 3.
`O=C(CNC(=O)Cc1ccccc1)N=Nc1c(O)[nH]c2ccccc12` gave LMPTP inh 1, DNMT1 inh -1, Scp-1 inhibitor 2, SUMO1-SIM PPI -24, STEP block 3 and GRK2 aptamer HTS 0.
`CCN1CCN(C(=S)c2ccc([N+](=O)[O-])cc2)CC1` gave LMPTP inh -1, DNMT1 inh 3, Scp-1 inhibitor 1, SUMO1-SIM PPI -20, STEP block 62*, GRK2 aptamer HTS 4 and STEP inh conf 24.
Screening O=C(C[n+]1cccc(/C=N/O)c1)N(Cc1ccccc1)Cc1ccccc1 returned LMPTP inh -1, DNMT1 inh 0, Scp-1 inhibitor -4, SUMO1-SIM PPI -9, STEP block -2 and GRK2 aptamer HTS 0.
`COC(=O)[C@@]1(C(C)C)N=C(c2cc(OC)c(OC)c(OC)c2)[C@]2(O1)C(=O)Nc1ccc(F)cc12` gave LMPTP inh 0 and SUMO1-SIM PPI 5.
